Data taken from ChEMBL document CHEMBL4393661, “PRODRUGS FOR NITROREDUCTASE BASED CANCER THERAPY- 2: Novel amide/Ntr combinations targeting PC3 cancer cells” (Eur J Med Chem, 2019).

Assays:
Format in all cases: ADME
Putative nitroreductase [1] = target: T1, Putative nitroreductase (Staphylococcus saprophyticus subsp. saprophyticus (strain ATCC 15305 / DSM20229 / NCIMB 8711 / NCTC 7292 / S-41), UniProt Q4A0P1); test: Substrate activity at Staphylococcus saprophyticus nitroreductase assessed as Kcat using NADPH as cofactor in presence of Tris-Cl buffer at pH 7.5 by spectrophotometric method
T1 sequence (Q4A0P1 whole entry): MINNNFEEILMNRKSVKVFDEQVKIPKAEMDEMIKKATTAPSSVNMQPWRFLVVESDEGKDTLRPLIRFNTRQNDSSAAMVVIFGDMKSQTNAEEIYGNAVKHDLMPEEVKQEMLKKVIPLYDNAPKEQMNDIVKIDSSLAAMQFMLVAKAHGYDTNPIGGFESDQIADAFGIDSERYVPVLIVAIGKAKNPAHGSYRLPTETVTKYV
In short: (§1)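 Michaelis–Menten parameters for recombinant Ssap-NtrB were measured spectrophotometrically at 25 °C in 25 mM Tris-Cl buffer pH 7.5 containing 5% DMSO as cosolvent.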

Putative nitroreductase [2] = target: T1, Putative nitroreductase; test: Substrate activity at Staphylococcus saprophyticus nitroreductase assessed as ratio of Kcat/Km using NADPH as cofactor in presence of Tris-Cl buffer at pH 7.5 by spectrophotometric method; in short: as §1
[3] = target: T2, Oxygen-insensitive NAD(P)H nitroreductase (Escherichia coli K-12, UniProt P38489); test: Substrate activity at Escherichia coli nitroreductase nfsB assessed as ratio of Kcat/Km using NADH as cofactor in Tris-Cl buffer at pH 7.5 by spectrophotometric method
T2 sequence (P38489 whole entry): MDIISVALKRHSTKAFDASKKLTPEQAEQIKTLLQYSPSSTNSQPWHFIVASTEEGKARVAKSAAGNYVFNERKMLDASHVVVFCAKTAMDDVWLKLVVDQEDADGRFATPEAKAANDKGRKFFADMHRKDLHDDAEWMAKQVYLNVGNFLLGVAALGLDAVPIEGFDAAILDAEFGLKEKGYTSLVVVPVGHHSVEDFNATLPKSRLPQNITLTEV

[4] = target: T3, Staphylococcus saprophyticus nitroreductase (Staphylococcus saprophyticus subsp. saprophyticus (strain ATCC 15305 / DSM20229 / NCIMB 8711 / NCTC 7292 / S-41), UniProt Q4A0P1); test: Substrate activity at Staphylococcus saprophyticus nitroreductase assessed as Km using NADPH as cofactor in presence of Tris-Cl buffer at pH 7.5 by spectrophotometric method; in short: as §1
T3 sequence (Q4A0P1 whole entry): T1 sequence (Q4A0P1 whole entry)

[5] = target: T2, Oxygen-insensitive NAD(P)H nitroreductase; test: Substrate activity at Escherichia coli nitroreductase nfsB assessed as ratio of Kcat/Km up to 80 mM using NADH as cofactor relative to CB1954/NfsB
[6] = target: T4, Escherichia coli nitroreductase nfsB (oxygen-insensitive NAD(P)H nitroreductase) (Escherichia coli K-12, UniProt P38489); test: Substrate activity at Escherichia coli nitroreductase nfsB assessed as Km using NADH as cofactor in Tris-Cl buffer at pH 7.5 by spectrophotometric method
T4 sequence (P38489 whole entry): T2 sequence (P38489 whole entry)

Putative nitroreductase [7] = target: T1, Putative nitroreductase; test: Prodrug conversion assessed Staphylococcus saprophyticus nitroreductase expressed in Escherichia coli-mediated (4-(hydroxyamino)phenyl)(morpholino)methanone metabolite formation by measuring retention time of metabolite at 100 uM incubated for 15 mins by HPLC analysis; settings: 0.25 h
In short: (§2)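 Recombinant Ssap-NtrB, Ni-column purified, was used at 2.5 µg/mL. Substrate at 100 µM was reacted with 200 µM NADH in 25 mM Tris/Cl pH 7.5 with 10% DMSO at 25 °C for 15 min. The reaction was stopped 1:1 with cold acetonitrile and run on C18 RP-HPLC at 1 mL/min with a 20–80% ACN gradient. Peaks were detected at 254 and 340 nm.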

Putative nitroreductase [8] = target: T1, Putative nitroreductase; test: Prodrug conversion assessed Staphylococcus saprophyticus nitroreductase expressed in Escherichia coli-mediated PP (4-(hydroxyamino)phenyl)(piperidin-1-yl)methanone metabolite formation by measuring retention time of metabolite at 100 uM incubated for 15 mins by HPLC analysis; settings: 0.25 h; in short: as §2
Putative nitroreductase [9] = target: T1, Putative nitroreductase; test: Prodrug conversion assessed Staphylococcus saprophyticus nitroreductase expressed in Escherichia coli-mediated (4-aminophenyl)(piperidin-1-yl)methanone metabolite formation by measuring retention time in presence of FDH cofactor regeneration system at 100 uM by HPLC analysis
In short: (§3)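 This was a coupled regeneration reaction: 100 µM substrate in Tris/Cl pH 7.5 with 5–15% DMSO, plus 100 µM NADH, 10 µM NAD+, 0.1 mg/mL BSA, 200 µM sodium formate, 30 µg/mL Ssap-NtrB and 30 µg/mL Candida methylica FDH, at 25 °C. Aliquots were taken over time, quenched 1:1 with cold acetonitrile and analysed by C18 HPLC using program II (20→80→20% ACN). Peak areas were read at 254 and 340 nm.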

Putative nitroreductase [10] = target: T1, Putative nitroreductase; test: Prodrug conversion assessed Staphylococcus saprophyticus nitroreductase expressed in Escherichia coli-mediated PP (4-(hydroxyamino)phenyl)(piperidin-1-yl)methanone metabolite formation by measuring retention time in presence of FDH cofactor regeneration system at 100 uM by HPLC analysis; in short: as §3

SMILES: NC(=O)c1cc(N(CCCl)CCCl)c([N+](=O)[O-])cc1[N+](=O)[O-]
- Kcat (Putative nitroreductase [1]): 0.8 s⁻¹
- Kcat/Km (Putative nitroreductase [2]): 9350 M⁻¹ s⁻¹
- Kcat/Km [3]: 10560 M⁻¹ s⁻¹
- Km [4]: 82.4 µM
- fold change (FC) [5]: 1.89
- Km [6]: 2500 µM

SMILES: O=C(c1ccc(NO)cc1)N1CCOCC1
- Retention_time (Putative nitroreductase [7]): 11.71 min

SMILES: O=C(c1ccc(NO)cc1)N1CCCCC1
- Retention_time (Putative nitroreductase [8]): 15.99 min
- Retention_time (Putative nitroreductase [9]): 22.3 min
- Retention_time (Putative nitroreductase [10]): 14 min
